# ChEMBL document CHEMBL1145465, “PhoU is a persistence switch involved in persister formation and tolerance to multiple antibiotics and stresses in Escherichia coli” (2007)
# Legend:
# Type in all cases: functional
# Escherichia coli [1] = test: Antibacterial activity against Escherichia coli K12 mutant JHU313 containing plasmid PhoU at 6 ug/ml after 48 hrs by disc diffusion method
# Outline: (§1)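 Kirby-Bauer disc assay: log-phase LB culture was spread on LB agar for confluent growth. 7-mm nitrocellulose discs were soaked in antibiotic at the listed concentration and placed on the agar. After 48 h at 37°C, the diameter of the inhibition zone was measured in mm.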
# Escherichia coli [2] = test: Antibacterial activity against Escherichia coli K12 PhoU wild type W3110 after 16 hrs by serial dilution method; settings: K12, 16 h
# Outline: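 Serial twofold antibiotic dilutions in LB broth; log-phase inoculum 10⁶ to 10⁷ bacteria/ml; 16 h at 37°C. MIC was the lowest concentration with no visible growth. MBC was the concentration giving a 100-fold CFU drop below the seeded inoculum.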
# Escherichia coli [3] = test: Antibacterial activity against Escherichia coli K12 containing deletion deltahipA mutant assessed as cell count in log phase at 100 ug/ml after 5 hrs
# Outline: (§2)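 Deletion mutants were made by the Datsenko–Wanner method. Log-phase or stationary-phase cultures were exposed to ampicillin at 100 μg/ml. CFU/ml was determined at the start and after 5, 24 and 72 h of exposure.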
# Escherichia coli [4] = test: Antibacterial activity against Escherichia coli K12 containing deletion deltahipA mutant assessed as cell count in stationary phase at 100 ug/ml after 5 hrs; outline: as §2
# Escherichia coli [5] = test: Antibacterial activity against Escherichia coli K12 PhoU wild type W3110 assessed as cell count in stationary phase at 100 ug/ml after 3 days
# Outline: (§3)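 Log-phase or stationary-phase cultures were exposed to ampicillin (100 μg/ml) or norfloxacin (3 μg/ml) in MOPS minimal medium, pH 5.0, at 37°C without shaking, for 5 h to 10 days. Aliquots were saline-washed and plated on LB for CFU/ml.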
# Escherichia coli [6] = test: Antibacterial activity against Escherichia coli K12 mutant JHU313 containing plasmid vector at 1.5 ug/ml after 48 hrs by disc diffusion method; outline: as §1
# Escherichia coli [7] = test: Antibacterial activity against Escherichia coli K12 containing deletion deltaphoBR mutant assessed as cell count in log phase at 100 ug/ml after 24 hrs; outline: as §2
# Escherichia coli [8] = test: Antibacterial activity against Escherichia coli K12 mutant JHU313 after 16 hrs by serial dilution method; settings: K12, 16 h
# Outline: (§4)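 Twofold serial antibiotic dilutions in LB broth were seeded with 10⁶–10⁷ bacteria/ml from log-phase culture and incubated 16 h at 37°C. MIC was taken as the lowest concentration with no visible growth. MBC was taken as the concentration giving a 100-fold CFU drop from the inoculum.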
# Escherichia coli [9] = test: Antibacterial activity against Escherichia coli K12 mutant JHU313 containing plasmid PhoU after 16 hrs by serial dilution method; settings: K12, 16 h; outline: as §4
# Escherichia coli [10] = test: Antibacterial activity against Escherichia coli K12 containing deletion deltaphoB mutant assessed as cell count in log phase at 100 ug/ml after 24 hrs; outline: as §2
# Escherichia coli [11] = test: Antibacterial activity against Escherichia coli K12 PhoU wild type W3110 assessed as cell count in log phase at 100 ug/ml after 1 week
# Outline: (§5)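 Log-phase or stationary-phase cultures exposed to ampicillin 100 μg/ml in MOPS minimal medium (pH 5.0) at 37°C without shaking, for 5 h up to 10 days. Aliquots were taken at each time point, washed in saline and plated on LB plates for viable CFU/ml.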
# Escherichia coli [12] = test: Antibacterial activity against Escherichia coli K12 containing deletion deltaphoBR mutant assessed as cell count in stationary phase at 100 ug/ml after 24 hrs; outline: as §2
# Escherichia coli [13] = test: Antibacterial activity against Escherichia coli K12 PhoU wild type W3110 assessed as cell count in stationary phase at 100 ug/ml after 1 week; outline: as §5
# Escherichia coli [14] = test: Antibacterial activity against Escherichia coli K12 containing deletion deltaphoB mutant assessed as cell count in stationary phase at 100 ug/ml after 24 hrs; outline: as §2
# Escherichia coli [15] = test: Antibacterial activity against Escherichia coli K12 PhoU wild type W3110 assessed as cell count in log phase at 100 ug/ml after 5 days; outline: as §5
# Escherichia coli [16] = test: Antibacterial activity against Escherichia coli K12 mutant JHU313 containing plasmid vector after 16 hrs by serial dilution method; settings: K12, 16 h; outline: as §4
# Escherichia coli [17] = test: Antibacterial activity against Escherichia coli K12 containing deletion deltaphoU mutant assessed as cell count in log phase at 3 ug/ml after 1 week
# Outline: (§6)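 Log-phase or stationary-phase cultures of the ΔphoU deletion mutant (Datsenko–Wanner construction) were exposed to norfloxacin 3 μg/ml in MOPS minimal medium, pH 5.0, at 37°C without shaking, for up to 10 days. Sampled aliquots were washed in saline and plated on LB agar for CFU/ml.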
# Escherichia coli [18] = test: Antibacterial activity against Escherichia coli K12 containing deletion deltaphoU mutant assessed as cell count in log phase at 3 ug/ml after 5 days; outline: as §6
# Escherichia coli [19] = test: Antibacterial activity against Escherichia coli K12 containing PhoU mutant assessed as cell count in stationary phase at 3 ug/ml after 1 week; outline: as §3
# Escherichia coli [20] = test: Antibacterial activity against Escherichia coli K12 containing deletion deltaphoU mutant assessed as cell count in stationary phase at 3 ug/ml after 1 week; outline: as §6
# Escherichia coli [21] = test: Antibacterial activity against Escherichia coli K12 mutant JHU313 containing plasmid vector at 4 ug/ml after 48 hrs by disc diffusion method
# Outline: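 Kirby-Bauer paper-disc assay: log-phase E. coli (10⁸ bacteria) grown in LB broth, spread on LB agar for confluent growth; 7 mm nitrocellulose discs soaked with antibiotic solution at the listed concentration (μg/ml) placed on surface; incubated 37°C for 48 h; diameter of growth-inhibition zone measured in mm. Strain is the phoU transposon mutant transformed by electroporation with empty vector control.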
# Escherichia coli [22] = test: Antibacterial activity against Escherichia coli K12 mutant JHU313 containing plasmid PhoU at 0.5 ug/ml after 48 hrs by disc diffusion method; outline: as §1
# Escherichia coli [23] = test: Antibacterial activity against Escherichia coli K12 containing deletion deltaphoU mutant assessed as cell count in log phase at 3 ug/ml after 10 days; outline: as §6
# Escherichia coli [24] = test: Antibacterial activity against Escherichia coli K12 containing PhoU mutant assessed as cell count in log phase at 3 ug/ml after 3 days; outline: as §3
# Escherichia coli [25] = test: Antibacterial activity against Escherichia coli K12 PhoU wild type W3110 assessed as cell count in log phase at 3 ug/ml after 10 days; outline: as §3
# Escherichia coli [26] = test: Antibacterial activity against Escherichia coli K12 mutant JHU313 containing plasmid vector at 0.5 ug/ml after 48 hrs by disc diffusion method; outline: as §1
# Escherichia coli [27] = test: Antibacterial activity against Escherichia coli K12 PhoU wild type W3110 assessed as cell count in stationary phase at 3 ug/ml after 5 hrs; outline: as §3
# Escherichia coli [28] = test: Antibacterial activity against Escherichia coli K12 mutant JHU313 containing plasmid vector at 2 ug/ml after 48 hrs by disc diffusion method; outline: as §1
# Escherichia coli [29] = test: Antibacterial activity against Escherichia coli K12 containing deletion deltaphoU mutant assessed as cell count in stationary phase at 3 ug/ml after 1 day; outline: as §6
# Escherichia coli [30] = test: Antibacterial activity against Escherichia coli K12 mutant JHU313 at 2 ug/ml after 48 hrs by disc diffusion method; outline: as §1
# Escherichia coli [31] = test: Antibacterial activity against Escherichia coli K12 mutant JHU313 at 4 ug/ml after 48 hrs by disc diffusion method; outline: as §1
structure (smiles),measurement,setting,value
CC1(C)S[C@@H]2[C@H](NC(=O)[C@H](N)c3ccccc3)C(=O)N2[C@H]1C(=O)O [AMPICILLIN],inhibition zone (IZ),Escherichia coli [1],32 mm
same,MBC,Escherichia coli [2],12.5 µg/mL
same,MIC,Escherichia coli [2],3.1 µg/mL
same,CFU,Escherichia coli [3],1 10^4/ml
same,CFU,Escherichia coli [4],6 10^9/ml
same,CFU,Escherichia coli [5],1 10^8/ml
same,inhibition zone (IZ),Escherichia coli [6],27 mm
same,CFU,Escherichia coli [7],2 10^3/ml
same,MBC,Escherichia coli [8],6.25 µg/mL
same,MIC,Escherichia coli [8],1.5 µg/mL
same,MBC,Escherichia coli [9],12.5 µg/mL
same,MIC,Escherichia coli [9],3.1 µg/mL
same,CFU,Escherichia coli [10],1 10^2/ml
same,CFU,Escherichia coli [11],0 mL⁻¹
same,CFU,Escherichia coli [12],1.7 10^9/ml
same,CFU,Escherichia coli [13],5 10^6/ml
same,CFU,Escherichia coli [14],1.8 10^9/ml
same,CFU,Escherichia coli [15],0 mL⁻¹
same,MBC,Escherichia coli [16],6.25 µg/mL
same,MIC,Escherichia coli [16],1.5 µg/mL
CCn1cc(C(=O)O)c(=O)c2cc(F)c(N3CCNCC3)cc21 [NORFLOXACIN],CFU,Escherichia coli [17],0 mL⁻¹
same,MBC,Escherichia coli [2],1 µg/mL
same,MIC,Escherichia coli [2],0.5 µg/mL
same,CFU,Escherichia coli [18],0 mL⁻¹
same,CFU,Escherichia coli [19],0 mL⁻¹
same,CFU,Escherichia coli [20],0 mL⁻¹
same,inhibition zone (IZ),Escherichia coli [21],44 mm
same,inhibition zone (IZ),Escherichia coli [22],31 mm
same,MBC,Escherichia coli [8],0.5 µg/mL
same,MIC,Escherichia coli [8],0.125 µg/mL
same,MBC,Escherichia coli [9],1 µg/mL
same,MIC,Escherichia coli [9],0.5 µg/mL
same,CFU,Escherichia coli [23],0 mL⁻¹
same,CFU,Escherichia coli [24],0 mL⁻¹
same,CFU,Escherichia coli [25],0 mL⁻¹
same,inhibition zone (IZ),Escherichia coli [26],35 mm
same,CFU,Escherichia coli [27],5 10^9/ml
same,inhibition zone (IZ),Escherichia coli [28],40 mm
same,MBC,Escherichia coli [16],0.5 µg/mL
same,MIC,Escherichia coli [16],0.125 µg/mL
same,CFU,Escherichia coli [29],2 10^8/ml
same,inhibition zone (IZ),Escherichia coli [30],34 mm
same,inhibition zone (IZ),Escherichia coli [31],37 mm
